Assay results reported in ChEMBL document CHEMBL3352269, “Discovery of 2-Pyridylpyrimidines as the First Orally Bioavailable GPR39 Agonists” (ACS Med Chem Lett, 2014).
Calls of active or inactive are those of the source. The calls are words filed in the database; no cut-off is given here.

Legend:
[1] = target: T1, G-protein coupled receptor 39 (Homo sapiens, UniProt O43194); assay: Agonist activity at human GPR39 expressed in HEK293 cells by IP1 assay; assay type: functional, cell-based
T1 sequence (O43194 whole entry): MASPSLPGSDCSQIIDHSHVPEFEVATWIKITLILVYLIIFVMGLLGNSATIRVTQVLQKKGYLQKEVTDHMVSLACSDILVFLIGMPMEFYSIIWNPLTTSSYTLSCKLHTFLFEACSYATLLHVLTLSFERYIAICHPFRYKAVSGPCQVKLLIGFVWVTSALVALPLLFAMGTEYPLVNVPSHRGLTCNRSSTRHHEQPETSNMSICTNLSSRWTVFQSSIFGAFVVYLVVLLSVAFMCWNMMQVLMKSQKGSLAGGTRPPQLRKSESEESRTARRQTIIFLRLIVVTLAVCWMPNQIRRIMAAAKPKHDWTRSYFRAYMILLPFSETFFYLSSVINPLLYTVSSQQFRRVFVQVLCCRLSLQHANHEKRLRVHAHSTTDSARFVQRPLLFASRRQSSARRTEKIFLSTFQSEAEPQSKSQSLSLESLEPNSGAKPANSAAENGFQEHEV
Summary of the method: (§1)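 Gαq signalling read as inositol-1-phosphate (IP1) accumulation in HEK293 cells overexpressing human, mouse or rat GPR39. EC50 taken from an 11-point dose–response curve run in triplicate. Replicates range from 1 to 4, with standard deviation where available.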

[2] = target: T2, G-protein coupled receptor 39 (Mus musculus, UniProt Q5U431); assay: Agonist activity at mouse GPR39 expressed in HEK293 cells by IP1 assay; assay type: functional, cell-based; summary of the method: as §1
T2 sequence (Q5U431 whole entry): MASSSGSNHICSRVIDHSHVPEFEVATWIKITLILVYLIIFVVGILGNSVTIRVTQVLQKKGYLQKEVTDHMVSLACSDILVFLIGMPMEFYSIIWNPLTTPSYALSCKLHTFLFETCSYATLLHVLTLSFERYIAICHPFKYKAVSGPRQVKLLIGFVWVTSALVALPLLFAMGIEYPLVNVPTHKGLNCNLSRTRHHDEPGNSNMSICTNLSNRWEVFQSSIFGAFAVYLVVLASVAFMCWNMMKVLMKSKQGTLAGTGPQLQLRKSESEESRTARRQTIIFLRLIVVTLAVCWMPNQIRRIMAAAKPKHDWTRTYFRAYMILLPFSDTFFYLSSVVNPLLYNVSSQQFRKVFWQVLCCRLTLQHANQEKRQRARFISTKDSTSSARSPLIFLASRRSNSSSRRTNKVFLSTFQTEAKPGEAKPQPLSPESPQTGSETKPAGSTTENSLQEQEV

[3] = Hepatic clearance in rat liver microsomes; assay type: ADME
Summary of the method: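 Predicted hepatic clearance calculated from intrinsic clearance in rat liver microsomes.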

[4] = target: T1, G-protein coupled receptor 39; assay: Agonist activity at human GPR39 expressed in HEK293 cells by cAMP assay; assay type: functional, cell-based
Summary of the method: (§2)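 cAMP accumulation (Gαs signalling) in HEK293 cells overexpressing human GPR39. Dose–response curve run in triplicate, 1–16 replicates. EC50 derived from the curve. Percent efficacy is expressed relative to the cAMP response to 25 μM forskolin.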

[5] = Induction of GLP1 secretion in mouse STC1 cells incubated for 2 hrs by fluorescent bead based ELISA method; assay type: functional, cell-based; conditions: STC-1, 2 h
Summary of the method: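 Mouse enteroendocrine STC-1 cells, which express endogenous GPR39, were assayed for GLP-1 secretion over a dose–response run in triplicate. Maximal activity is expressed as fold increase in GLP-1 over the DMSO control.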

[6] = target: T3, G-protein coupled receptor 39 (Homo sapiens) (UniProt O43194); assay: Agonist activity at human GPR39 expressed in HEK293 cells by cAMP assay relative to forskolin; assay type: functional, cell-based; summary of the method: as §2
T3 sequence (whole entry): T1 sequence (O43194 whole entry)

Protein Gpr39 [7] = target: T4, Protein Gpr39 (Rattus norvegicus, UniProt A6QR73); assay: Agonist activity at rat GPR39 expressed in HEK293 cells by IP1 assay; assay type: functional, cell-based; summary of the method: as §1
T4 sequence (A6QR73 whole entry): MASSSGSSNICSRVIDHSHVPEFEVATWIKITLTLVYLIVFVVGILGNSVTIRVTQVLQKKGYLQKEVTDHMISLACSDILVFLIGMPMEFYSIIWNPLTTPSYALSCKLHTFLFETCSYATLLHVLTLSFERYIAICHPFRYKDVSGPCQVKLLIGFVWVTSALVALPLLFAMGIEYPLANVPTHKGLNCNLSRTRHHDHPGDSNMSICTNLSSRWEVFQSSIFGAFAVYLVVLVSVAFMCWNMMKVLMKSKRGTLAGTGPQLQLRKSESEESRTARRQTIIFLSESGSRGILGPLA

[8] = Protection against cytokine-induced cell death in rat INS-1E cells assessed as caspase 3/7 activity; assay type: functional, cell-based
Summary of the method: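 Rat insulinoma INS-1E cells (beta-cell phenotype) were treated with cytokines to induce cell death. Caspase 3/7 activity was the read-out. Dose–response run in triplicate.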

[9] = target: T3, G-protein coupled receptor 39 (Homo sapiens); assay: Agonist activity at human GPR39 expressed in HEK293 cells in presence of sub-EC50 dose of zinc chloride by IP1 assay; assay type: functional, cell-based
Mus musculus = assay: Increase in GLP1 level in C57BL/6 mouse at 30 mg/kg, po concurrently dosed with 3 mg/kg, po DPP4 inhibitor PKF275-055 followed by glucose challenge after 1 hr post drug dose; assay type: functional
Summary of the method: (§3)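 Male C57BL/6 mice were dosed orally with compound together with a DPP-IV inhibitor. After 1 h they were challenged with oral glucose at 3 g/kg. Active GLP-1 and plasma exposure were measured 30 min later. One-way ANOVA with Dunnett's post-test against the vehicle group.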

[10] = Cmax in C57BL/6 mouse at 30 mg/kg, po administered as single dose after 1 to 1.5 hrs by LC/MS/MS method; assay type: ADME, organism-based; design: dose 30 mg/kg, route oral; conditions: in vivo
[11] = Plasma concentration in C57BL/6 mouse at 30 mg/kg, po concurrently dosed with 3 mg/kg, po DPP4 inhibitor PKF275-055 followed by glucose challenge after 1 hr post drug dose; assay type: ADME, organism-based; summary of the method: as §3
[12] = target: Growth hormone secretagogue receptor type 1 (Homo sapiens, UniProt Q92847); assay: Binding affinity to human ghrelin receptor
[13] = target: Neurotensin receptor type 1 (Homo sapiens, UniProt P30989); assay: Binding affinity to human neurotensin 1 receptor
[14] = Cmax in C57BL/6 mouse at 10 mg/kg, po administered as single dose after 1 to 1.5 hrs by LC/MS/MS method; assay type: ADME, organism-based; design: dose 10 mg/kg, route oral; conditions: in vivo
Protein Gpr39 [15] = target: T4, Protein Gpr39; assay: Agonist activity at rat GPR39 by IP1 assay; assay type: functional; summary of the method: as §1
[16] = Half life in C57BL/6 mouse at 10 mg/kg, po administered as single dose by LC/MS/MS method; assay type: ADME, organism-based; design: dose 10 mg/kg, route oral; conditions: in vivo
Summary of the method: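 Male C57BL/6 mice, separate study with a single 10 mg/kg dose. Half-life calculated from the plasma concentration profile.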

[17] = Protein binding in mouse plasma; assay type: ADME, cell-free; conditions: read-out: PPB (converted)
[18] = target: T1, G-protein coupled receptor 39; assay: Agonist activity at human GPR39 by IP1 assay; assay type: functional; summary of the method: as §1
[19] = Protein binding in rat plasma; assay type: ADME, cell-free; conditions: read-out: PPB (converted)
[20] = Cmax in C57BL/6 mouse at 100 mg/kg, po administered as single dose after 1 to 1.5 hrs by LC/MS/MS method; assay type: ADME, organism-based; design: dose 100 mg/kg, route oral; conditions: in vivo

Sequence of Neurotensin receptor type 1 (P30989 whole entry): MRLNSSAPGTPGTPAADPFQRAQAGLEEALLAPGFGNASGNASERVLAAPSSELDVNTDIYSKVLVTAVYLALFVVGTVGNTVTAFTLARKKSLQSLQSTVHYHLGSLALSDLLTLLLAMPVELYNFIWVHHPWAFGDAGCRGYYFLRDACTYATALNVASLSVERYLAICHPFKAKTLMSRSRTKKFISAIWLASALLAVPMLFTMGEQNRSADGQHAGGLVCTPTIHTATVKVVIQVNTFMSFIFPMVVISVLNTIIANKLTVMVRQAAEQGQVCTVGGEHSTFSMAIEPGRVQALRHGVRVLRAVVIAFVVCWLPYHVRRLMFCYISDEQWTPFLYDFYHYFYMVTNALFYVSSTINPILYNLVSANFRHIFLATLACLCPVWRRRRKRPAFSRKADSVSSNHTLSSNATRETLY
Sequence of Growth hormone secretagogue receptor type 1 (Q92847 whole entry): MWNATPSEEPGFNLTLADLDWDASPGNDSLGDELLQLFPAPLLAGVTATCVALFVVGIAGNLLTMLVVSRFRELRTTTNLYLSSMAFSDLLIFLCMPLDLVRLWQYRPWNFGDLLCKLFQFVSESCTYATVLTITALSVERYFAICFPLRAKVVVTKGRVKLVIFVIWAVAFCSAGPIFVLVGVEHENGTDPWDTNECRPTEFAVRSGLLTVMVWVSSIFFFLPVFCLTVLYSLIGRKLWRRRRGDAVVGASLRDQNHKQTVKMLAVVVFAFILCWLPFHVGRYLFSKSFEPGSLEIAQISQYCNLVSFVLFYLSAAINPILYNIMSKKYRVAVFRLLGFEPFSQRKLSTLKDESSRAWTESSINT

| EC50 [1] [nM] | EC50 [2] [nM] | CLhep predicted [3] [mL/min/kg] | SMILES | further results |
| --- | --- | --- | --- | --- |
| 30 | 8 | 31.9 | CNC(=O)c1ccc(CNc2cc(-c3ccccn3)nc(NC)n2)cc1 | – |
| 1 | – | 25.9 | CNc1nc(NCc2ccc(NC(C)=O)cc2F)cc(-c2ccccn2)n1 | EC50 [4]: 350 nM; EC50 [5]: 200 nM; Efficacy [6]: 55%; EC50 (Protein Gpr39 [7]): 0.6 nM; EC50 [8]: 40 nM |
| 5 | 2 | 35.9 | CNc1nc(NCc2ccc(NC(C)=O)cc2)cc(-c2ccccn2)n1 | EC50 [4]: 550 nM; EC50 [5]: 4400 nM; Efficacy [6]: 48%; EC50 (Protein Gpr39 [7]): 2 nM; EC50 [8]: 1200 nM |
| 87 | 304 | – | CNc1nc(NCc2ccncc2)cc(-c2ccccn2)n1 | – |

Continued, compound first:

| SMILES | EC50 [1] [nM] | EC50 [2] [nM] | CLhep predicted [3] [mL/min/kg] | further results |
| --- | --- | --- | --- | --- |
| CNc1nc(Nc2ccc(N(C)C(C)=O)cc2)cc(-c2ccccn2)n1 | 1180 | 2610 | – | – |
| CNc1nc(NCc2ccc(OC(F)(F)F)cc2)cc(-c2ccccn2)n1 | 13 | 7 | > 52.3 | – |
| O=S(=O)(NC[C@H]1CC[C@H](CNc2cc(-c3ccccn3)nc(NCC3CC3)n2)CC1)c1ccc(F)cc1 | – | – | – | Activity [9]: Active |
| FC(F)(F)Oc1ccc(CNc2nc(NCC3CC3)cc(-c3ccccn3)n2)cc1 | 600 | 22 | – | – |
| CNc1nc(NCc2ccc(NS(C)(=O)=O)cc2Cl)cc(-c2ccccn2)n1 | 0.8 | – | 41.3 | EC50 [4]: 60 nM; fold change (FC) (Mus musculus): 6; Cmax [10]: 6.1 µM; EC50 [5]: 60 nM; concentration at 1 h [11]: 1600 nM; IC50 [12]: > 30 µM; IC50 [13]: > 30 µM; Efficacy [6]: 64%; Cmax [14]: 1400 nM; EC50 (Protein Gpr39 [7]): 0.4 nM; EC50 (Protein Gpr39 [15]): 0.4 nM; half-life [16]: 420 min; fraction unbound [17]: 0.009; EC50 [18]: 0.8 nM; fraction unbound [19]: 0.007; Cmax [20]: 25.3 µM; EC50 [8]: 20 nM |
| CNc1nc(NCC(C)(C)C)cc(-c2ccccn2)n1 | 73 | 365 | – | – |
| Cc1nc(NCc2ccc(Cl)cc2)cc(-c2ccccn2)n1 | 81 | 17 | > 52.3 | – |
| FC(F)(F)CNc1nc(NCc2ccc(Cl)cc2)cc(-c2ccccn2)n1 | 60 | 1 | > 52.3 | – |
| c1ccc(-c2cc(NCC3CC3)ncn2)nc1 | 22000 | 10000 | – | – |
